A number with no mark means an inactive call. For part of these data: Potency and affinity values are given separately. Calls of active or inactive are those of the source.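 How the source made its calls, unless noted: active means primary screen activator hit with a dose response curve and TRPC4 channel activation at any tested dose; inactive means no activation, no dose response, or not a primary hit.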
Target: Short transient receptor potential channel 4 (Mus musculus) (UniProt Q9QUQ5)
Assay: blockers of DAMGO-evoked TRPC4 calcium flux – cell-based, second round, Fluo4, HEK293 TRPC4beta/mu-opioid, 1 µM, confirmation (AID 2637;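 active means calcium signal ratio cut to more than 3 SD under the fully stimulated control mean yet still positive, in both repeats and the primary screen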;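 on inhibition: percent of integrated ratio relative to wells lacking test compound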)
Conditions: at 1 µM; active compounds read high
Method in brief: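 Test system: HEK293 stable line co-expressing TRPC4beta and mu-opioid receptor. Compound dosing: single test compound concentration, 1 µM final. Measured by: Fluo4 calcium fluorescence, kinetic real-time read after baseline. Incubation: Fluo4 loading 45 min, compound exposure 110 s. Probe or stimulus: sequential submaximal then maximal DAMGO stimulation. Controls: ECmax and compound-free wells.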

Short transient receptor potential channel 4 (Mus musculus), sequence (Q9QUQ5 whole entry, looked up): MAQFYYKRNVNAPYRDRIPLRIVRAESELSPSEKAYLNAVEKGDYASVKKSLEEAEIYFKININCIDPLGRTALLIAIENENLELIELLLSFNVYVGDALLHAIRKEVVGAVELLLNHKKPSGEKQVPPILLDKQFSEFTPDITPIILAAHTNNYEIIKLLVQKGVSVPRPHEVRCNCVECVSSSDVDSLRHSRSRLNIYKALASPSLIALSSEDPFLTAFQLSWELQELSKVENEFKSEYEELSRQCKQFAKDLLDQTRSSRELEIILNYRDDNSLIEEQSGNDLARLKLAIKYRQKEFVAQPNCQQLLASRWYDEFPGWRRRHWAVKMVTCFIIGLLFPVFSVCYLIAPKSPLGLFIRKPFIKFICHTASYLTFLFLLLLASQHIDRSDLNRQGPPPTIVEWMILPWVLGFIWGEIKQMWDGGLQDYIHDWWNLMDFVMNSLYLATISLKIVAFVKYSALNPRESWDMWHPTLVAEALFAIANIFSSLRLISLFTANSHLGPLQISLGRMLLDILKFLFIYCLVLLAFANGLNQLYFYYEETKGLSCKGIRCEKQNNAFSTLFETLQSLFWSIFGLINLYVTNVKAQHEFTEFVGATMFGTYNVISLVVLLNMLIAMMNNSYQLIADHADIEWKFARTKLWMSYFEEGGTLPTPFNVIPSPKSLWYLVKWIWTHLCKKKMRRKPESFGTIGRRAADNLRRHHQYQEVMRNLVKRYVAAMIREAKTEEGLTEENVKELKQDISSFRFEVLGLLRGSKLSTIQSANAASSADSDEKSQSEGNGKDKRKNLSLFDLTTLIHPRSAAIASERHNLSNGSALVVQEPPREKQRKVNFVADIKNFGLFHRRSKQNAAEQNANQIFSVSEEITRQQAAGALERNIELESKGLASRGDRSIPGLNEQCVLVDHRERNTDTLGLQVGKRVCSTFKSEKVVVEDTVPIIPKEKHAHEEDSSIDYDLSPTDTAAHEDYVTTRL

Compound	outcome	inhibition
CCCn1c(NCc2cc(OC)ccc2OC)nc2ccccc21	inactive	
COC(=O)c1ccc(NC(=O)CCN2CCN(Cc3ccccc3)CC2)cc1	inactive	
Cn1c(=O)c2c(nc(SCCN3CCCCC3)n2Cc2ccccc2)n(C)c1=O	inactive	
O=C(NCc1ccccc1Cl)/C(=C\c1cccnc1)NC(=O)c1ccccc1	inactive	
COC(=O)[C@@]12CCCN1[C@H](c1ccc(-c3ccc(OC)cc3)cc1)[C@@H]1C(=O)N(C)C(=O)[C@@H]12	inactive	
COc1ccc(-c2cc(C(F)(F)F)nc(N3CCN(C)CC3)n2)cc1	inactive	
CCOc1ccc(NS(=O)(=O)c2ccc(NC(=S)NC(=O)CC(C)C)cc2)cc1	inactive	
CCCN(CCC)CCCNC(=O)c1cc2c(=O)n(C)c3ccccc3c2n1C	inactive	
COc1ccc(CNCC(O)(c2ccccc2)c2ccccc2)cc1OC	inactive	
CCOc1cc2[nH]c(=S)n(C3CC3)c(=O)c2cc1OCC	inactive	
CCOC(=O)c1c(C(F)(F)C(F)(F)C(F)(F)C(F)(F)F)n[nH]c1C	inactive	
Cn1c(=O)cc(OCCCC(=O)NCCCN2CCN(Cc3ccccc3)CC2)c2ccccc21	inactive	
CC(=O)C1=C(O)C(=O)N(Cc2ccco2)C1c1ccc2c(c1)OCO2 (stereo not drawn)		47% (active)
CCc1cc2c(SCC(=O)N(C)C3CCS(=O)(=O)C3)ncnc2s1 (stereo not drawn)	inactive	
OC(CNCC1CCCO1)Cn1c2ccc(Br)cc2c2cc(Br)ccc21 (stereo not drawn)	inactive	
CCN1CCN(c2ccc(S(=O)(=O)N3CCCCC3)cc2NC(=O)c2cccc(F)c2)CC1	inactive	
COC(=O)/C=C1\SC(=NC(=O)c2cccc(Cl)c2)NC1=O	inactive	
CCCc1ccc(OCc2ccc(C(=O)N3CCCC3)o2)cc1	inactive	
Cc1ccc(-c2csc3ncnc(NCCN4CCOCC4)c23)cc1	inactive	
Cn1c(=O)n(CCCO)c(=O)c2c1nc1n2CCCN1Cc1ccccc1		46% (active)
O=C(NC1CC1)c1ccc2c(c1)N(Cc1ccc(Cl)cc1)CCS2	inactive	
O=C(COc1ccccc1-c1ccccc1)NCc1ccco1	inactive	
CCOc1ccc2nc(NCCNC(=O)C3CC3)c(C)cc2c1	inactive	

Target: Short transient receptor potential channel 4 (Mus musculus) (UniProt Q9QUQ5)
Assay: calcium entry via TRPC4 opening agents – cell-based, HEK293 TRPC4/mu-opioid, Fluo-4 calcium, dose response (AID 434937);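 further: HEK293 cells coexpressing mouse TRPC4 with mu-opioid receptor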
Conditions: HEK293 TRPC4 cells, Fluo-4 calcium fluorescence ratio; series mostly up to 20 µM; activation ratio: at the top concentration

Compound	activation ratio
Cc1cc(N2CCCCC2)nc(NCc2ccccc2)n1	34.6
COCCNC(=O)/C(C#N)=C/c1cc(C(C)C)c(OC)cc1C	-0.74
CCN1CCN(c2ccc(S(=O)(=O)N3CCCCC3)cc2NC(=O)COc2cc(C)ccc2Cl)CC1	11.1
FC(F)(F)COc1nc(N2CCCCC2)nc(N2CCNCC2)n1	30.1
CCSc1nnc([C@H](Cc2c[nH]c3ccccc23)NC(=O)OC(C)(C)C)o1	-0.35
COc1ccc(/C=C(\C#N)C(=O)N2CCOCC2)cc1Br	4.55
N#Cc1ccc(OCC(O)CN2CCN(c3ncc(C(F)(F)F)cc3Cl)CC2)cc1 (stereo not drawn)	4.49
CCCC1=C(C(=O)OCC)C(c2cc(Cl)cc(OC)c2OCC(=O)OCC)NC(=O)N1 (stereo not drawn)	-0.83
CCCCCc1ccc(OCCCC[n+]2ccccc2)c(CCCCC)c1	3.66
CC(C)(C)c1ccccc1OCCCCCn1ccnc1	23
CCOC(=O)COc1cc(-n2c(=S)[nH]c3ccccc3c2=O)c(Cl)cc1Cl	6.93
CCCCc1nc(N2CCOCC2)c(C#N)c2c1CCCC2	10.6
CCN1CCN(c2ccc(NC(=O)CCc3c(C)nc4c(-c5ccc(F)cc5)c(C)nn4c3C)cc2)CC1	0.22
CCOc1cc(/C=C(\C#N)C(=O)Nc2cccc(C(=O)O)c2)cc(Br)c1OC(=O)c1ccc(OC)cc1	10.5
COc1ccc(Cl)c2sc(N(CCN(C)C)C(=O)c3ccc4c(c3)OCCO4)nc12	6.87
CCCCN1C(=O)C(=O)N(CC(=O)Nc2cc(OCC)c(N3CCOCC3)cc2OCC)C1=O	0.14
CN(C)CCOc1ccc2ccccc2c1	2.05
CCCn1c(NCc2cc(OC)ccc2OC)nc2ccccc21	0.09
COC(=O)c1ccc(NC(=O)CCN2CCN(Cc3ccccc3)CC2)cc1	56
Cn1c(=O)c2c(nc(SCCN3CCCCC3)n2Cc2ccccc2)n(C)c1=O	10.1

Compound	activation ratio
O=C(NCc1ccccc1Cl)/C(=C\c1cccnc1)NC(=O)c1ccccc1	0.85
COC(=O)[C@@]12CCCN1[C@H](c1ccc(-c3ccc(OC)cc3)cc1)[C@@H]1C(=O)N(C)C(=O)[C@@H]12	8.2
COc1ccc(-c2cc(C(F)(F)F)nc(N3CCN(C)CC3)n2)cc1	30.7
CCOc1ccc(NS(=O)(=O)c2ccc(NC(=S)NC(=O)CC(C)C)cc2)cc1	8.97
CCCN(CCC)CCCNC(=O)c1cc2c(=O)n(C)c3ccccc3c2n1C	13.7
COc1ccc(CNCC(O)(c2ccccc2)c2ccccc2)cc1OC	3.2
CCOc1cc2[nH]c(=S)n(C3CC3)c(=O)c2cc1OCC	28.1
CCOC(=O)c1c(C(F)(F)C(F)(F)C(F)(F)C(F)(F)F)n[nH]c1C	3.73
Cn1c(=O)cc(OCCCC(=O)NCCCN2CCN(Cc3ccccc3)CC2)c2ccccc21	-1.5
CC(=O)C1=C(O)C(=O)N(Cc2ccco2)C1c1ccc2c(c1)OCO2 (stereo not drawn)	0.68
CCc1cc2c(SCC(=O)N(C)C3CCS(=O)(=O)C3)ncnc2s1 (stereo not drawn)	3.21
OC(CNCC1CCCO1)Cn1c2ccc(Br)cc2c2cc(Br)ccc21 (stereo not drawn)	4.76
CCN1CCN(c2ccc(S(=O)(=O)N3CCCCC3)cc2NC(=O)c2cccc(F)c2)CC1	13.2
COC(=O)/C=C1\SC(=NC(=O)c2cccc(Cl)c2)NC1=O	6.05
CCCc1ccc(OCc2ccc(C(=O)N3CCCC3)o2)cc1	13.4
Cc1ccc(-c2csc3ncnc(NCCN4CCOCC4)c23)cc1	3.61
Cn1c(=O)n(CCCO)c(=O)c2c1nc1n2CCCN1Cc1ccccc1	0.45
O=C(NC1CC1)c1ccc2c(c1)N(Cc1ccc(Cl)cc1)CCS2	-2.4
O=C(COc1ccccc1-c1ccccc1)NCc1ccco1	1.52
CCOc1ccc2nc(NCCNC(=O)C3CC3)c(C)cc2c1	0.93

— PubChem BioAssay
